Assay: MAD study: safety and tolerability
Format: in vivo, human
Conditions: for Abdominal pain TEAE, events / Abdominal pain TEAE, participants / Alanine aminotransferase increased TEAE, events / Alanine aminotransferase increased TEAE, participants / Any event TEAE, events / Any event TEAE, participants / Constipation TEAE, events / Constipation TEAE, participants / Diarrhea TEAE, events / Diarrhea TEAE, participants / Dry skin TEAE, events / Dry skin TEAE, participants / Dysgeusia TEAE, events / Dysgeusia TEAE, participants / Gastrointestinal disorders TEAE, events / Gastrointestinal disorders TEAE, participants / General disorders and administration site conditions TEAE, events / General disorders and administration site conditions TEAE, participants / Headache TEAE, events / Headache TEAE, participants / Injury, poisoning, and procedural complications TEAE, events / Injury, poisoning, and procedural complications TEAE, participants / Investigations TEAE, events / Investigations TEAE, participants / Medical device site reaction TEAE, events / Medical device site reaction TEAE, participants / Musculoskeletal and connective tissue disorders TEAE, events / Musculoskeletal and connective tissue disorders TEAE, participants / Nasal dryness TEAE, events / Nasal dryness TEAE, participants / Neck pain TEAE, events / Neck pain TEAE, participants / Nervous system disorders TEAE, events / Nervous system disorders TEAE, participants / Oropharyngeal pain TEAE, events / Oropharyngeal pain TEAE, participants / Reproductive system and breast disorders TEAE, events / Reproductive system and breast disorders TEAE, participants / Respiratory, thoracic, and mediastinal disorders TEAE, events / Respiratory, thoracic, and mediastinal disorders TEAE, participants / Skin and subcutaneous tissue disorders TEAE, events / Skin and subcutaneous tissue disorders TEAE, participants / Sneezing TEAE, events / Sneezing TEAE, participants / Testicular mass TEAE, events / Testicular mass TEAE, participants / Wound TEAE, events / Wound TEAE, participants: N = 8
In short: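 Healthy males aged 18–55 with BMI 18–30 kg/m² were followed through dosing and a 6–8-day follow-up. Checks: physical examination, clinical laboratory tests, vital signs and 12-lead ECG, with adverse events coded in MedDRA. Events of special interest: ALT ≥2×ULN, QTcF ≥500 ms, Grade ≥2 photosensitivity, symptomatic overdose. Treatment-emergent events were summarised descriptively by organ class, preferred term and dose level for all exposed participants.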

## CN1C(=O)c2cccc(OC(F)F)c2[C@H]2C[C@@H]1c1nc3ccc(-c4cnc(C5(N)CCC5)nc4)cc3n12 [Balinatunfib]
MAD
  Grade ≥ 3 TEAE, treatment-emergent SAEs, TEAEs leading to discontinuation: No participants
MAD 100 mg BID
  Abdominal pain TEAE, events: 0
  Abdominal pain TEAE, participants: 0 n (%)
  Alanine aminotransferase increased TEAE, events: 0
  Alanine aminotransferase increased TEAE, participants: 0 n (%)
  Any event TEAE, events: 3
  Any event TEAE, participants: 2 (25.0) n (%)
  Constipation TEAE, events: 0
  Constipation TEAE, participants: 0 n (%)
  Diarrhea TEAE, events: 0
  Diarrhea TEAE, participants: 0 n (%)
  Dry skin TEAE, events: 0
  Dry skin TEAE, participants: 0 n (%)
  Dysgeusia TEAE, events: 0
  Dysgeusia TEAE, participants: 0 n (%)
  Gastrointestinal disorders TEAE, events: 0
  Gastrointestinal disorders TEAE, participants: 0 n (%)
  General disorders and administration site conditions TEAE, events: 0
  General disorders and administration site conditions TEAE, participants: 0 n (%)
  Headache TEAE, events: 0
  Headache TEAE, participants: 0 n (%)
  Injury, poisoning, and procedural complications TEAE, events: 0
  Injury, poisoning, and procedural complications TEAE, participants: 0 n (%)
  Investigations TEAE, events: 0
  Investigations TEAE, participants: 0 n (%)
  Medical device site reaction TEAE, events: 0
  Medical device site reaction TEAE, participants: 0 n (%)
  Musculoskeletal and connective tissue disorders TEAE, events: 0
  Musculoskeletal and connective tissue disorders TEAE, participants: 0 n (%)
  Nasal dryness TEAE, events: 0
  Nasal dryness TEAE, participants: 0 n (%)
  Neck pain TEAE, events: 0
  Neck pain TEAE, participants: 0 n (%)
  Nervous system disorders TEAE, events: 0
  Nervous system disorders TEAE, participants: 0 n (%)
  Oropharyngeal pain TEAE, events: 1
  Oropharyngeal pain TEAE, participants: 1 (12.5) n (%)
  Reproductive system and breast disorders TEAE, events: 1
  Reproductive system and breast disorders TEAE, participants: 1 (12.5) n (%)
  Respiratory, thoracic, and mediastinal disorders TEAE, events: 2
  Respiratory, thoracic, and mediastinal disorders TEAE, participants: 2 (25.0) n (%)
  Skin and subcutaneous tissue disorders TEAE, events: 0
  Skin and subcutaneous tissue disorders TEAE, participants: 0 n (%)
  Sneezing TEAE, events: 1
  Sneezing TEAE, participants: 1 (12.5) n (%)
  Testicular mass TEAE, events: 1
  Testicular mass TEAE, participants: 1 (12.5) n (%)
  Wound TEAE, events: 0
  Wound TEAE, participants: 0 n (%)
MAD 100 mg QD
  Abdominal pain TEAE, events: 1
  Abdominal pain TEAE, participants: 1 (12.5) n (%)
  Alanine aminotransferase increased TEAE, events: 3
  Alanine aminotransferase increased TEAE, participants: 3 (37.5) n (%)
  Any event TEAE, events: 9
  Any event TEAE, participants: 4 (50.0) n (%)
  Constipation TEAE, events: 0
  Constipation TEAE, participants: 0 n (%)
  Diarrhea TEAE, events: 2
  Diarrhea TEAE, participants: 2 (25.0) n (%)
  Dry skin TEAE, events: 0
  Dry skin TEAE, participants: 0 n (%)
  Dysgeusia TEAE, events: 0
  Dysgeusia TEAE, participants: 0 n (%)
  Gastrointestinal disorders TEAE, events: 3
  Gastrointestinal disorders TEAE, participants: 2 (25.0) n (%)
  General disorders and administration site conditions TEAE, events: 0
  General disorders and administration site conditions TEAE, participants: 0 n (%)
  Headache TEAE, events: 1
  Headache TEAE, participants: 1 (12.5) n (%)
  Injury, poisoning, and procedural complications TEAE, events: 1
  Injury, poisoning, and procedural complications TEAE, participants: 1 (12.5) n (%)
  Investigations TEAE, events: 3
  Investigations TEAE, participants: 3 (37.5) n (%)
  Medical device site reaction TEAE, events: 0
  Medical device site reaction TEAE, participants: 0 n (%)
  Musculoskeletal and connective tissue disorders TEAE, events: 1
  Musculoskeletal and connective tissue disorders TEAE, participants: 1 (12.5) n (%)
  Nasal dryness TEAE, events: 0
  Nasal dryness TEAE, participants: 0 n (%)
  Neck pain TEAE, events: 1
  Neck pain TEAE, participants: 1 (12.5) n (%)
  Nervous system disorders TEAE, events: 1
  Nervous system disorders TEAE, participants: 1 (12.5) n (%)
  Oropharyngeal pain TEAE, events: 0
  Oropharyngeal pain TEAE, participants: 0 n (%)
  Reproductive system and breast disorders TEAE, events: 0
  Reproductive system and breast disorders TEAE, participants: 0 n (%)
  Respiratory, thoracic, and mediastinal disorders TEAE, events: 0
  Respiratory, thoracic, and mediastinal disorders TEAE, participants: 0 n (%)
  Skin and subcutaneous tissue disorders TEAE, events: 0
  Skin and subcutaneous tissue disorders TEAE, participants: 0 n (%)
  Sneezing TEAE, events: 0
  Sneezing TEAE, participants: 0 n (%)
  Testicular mass TEAE, events: 0
  Testicular mass TEAE, participants: 0 n (%)
  Wound TEAE, events: 1
  Wound TEAE, participants: 1 (12.5) n (%)
MAD 200 mg BID
  Abdominal pain TEAE, events: 0
  Abdominal pain TEAE, participants: 0 n (%)
  Alanine aminotransferase increased TEAE, events: 0
  Alanine aminotransferase increased TEAE, participants: 0 n (%)
  Any event TEAE, events: 7
  Any event TEAE, participants: 4 (50.0) n (%)
  Constipation TEAE, events: 0
  Constipation TEAE, participants: 0 n (%)
  Diarrhea TEAE, events: 1
  Diarrhea TEAE, participants: 1 (12.5) n (%)
  Dry skin TEAE, events: 2
  Dry skin TEAE, participants: 2 (25.0) n (%)
  Dysgeusia TEAE, events: 1
  Dysgeusia TEAE, participants: 1 (12.5) n (%)
  Gastrointestinal disorders TEAE, events: 1
  Gastrointestinal disorders TEAE, participants: 1 (12.5) n (%)
  General disorders and administration site conditions TEAE, events: 1
  General disorders and administration site conditions TEAE, participants: 1 (12.5) n (%)
  Headache TEAE, events: 0
  Headache TEAE, participants: 0 n (%)
  Injury, poisoning, and procedural complications TEAE, events: 0
  Injury, poisoning, and procedural complications TEAE, participants: 0 n (%)
  Investigations TEAE, events: 0
  Investigations TEAE, participants: 0 n (%)
  Medical device site reaction TEAE, events: 1
  Medical device site reaction TEAE, participants: 1 (12.5) n (%)
  Musculoskeletal and connective tissue disorders TEAE, events: 0
  Musculoskeletal and connective tissue disorders TEAE, participants: 0 n (%)
  Nasal dryness TEAE, events: 2
  Nasal dryness TEAE, participants: 2 (25.0) n (%)
  Neck pain TEAE, events: 0
  Neck pain TEAE, participants: 0 n (%)
  Nervous system disorders TEAE, events: 1
  Nervous system disorders TEAE, participants: 1 (12.5) n (%)
  Oropharyngeal pain TEAE, events: 0
  Oropharyngeal pain TEAE, participants: 0 n (%)
  Reproductive system and breast disorders TEAE, events: 0
  Reproductive system and breast disorders TEAE, participants: 0 n (%)
  Respiratory, thoracic, and mediastinal disorders TEAE, events: 2
  Respiratory, thoracic, and mediastinal disorders TEAE, participants: 2 (25.0) n (%)
  Skin and subcutaneous tissue disorders TEAE, events: 2
  Skin and subcutaneous tissue disorders TEAE, participants: 2 (25.0) n (%)
  Sneezing TEAE, events: 0
  Sneezing TEAE, participants: 0 n (%)
  Testicular mass TEAE, events: 0
  Testicular mass TEAE, participants: 0 n (%)
  Wound TEAE, events: 0
  Wound TEAE, participants: 0 n (%)
MAD 300 mg BID
  PCSA QTcF increase from baseline ]30-60] msec, participants n/N1: four
  Abdominal pain TEAE, events: 1
  Abdominal pain TEAE, participants: 1 (12.5) n (%)
  Alanine aminotransferase increased TEAE, events: 1
  Alanine aminotransferase increased TEAE, participants: 1 (12.5) n (%)
  Any event TEAE, events: 3
  Any event TEAE, participants: 2 (25.0) n (%)
  Constipation TEAE, events: 1
  Constipation TEAE, participants: 1 (12.5) n (%)
  Diarrhea TEAE, events: 0
  Diarrhea TEAE, participants: 0 n (%)
  Dry skin TEAE, events: 0
  Dry skin TEAE, participants: 0 n (%)
  Dysgeusia TEAE, events: 0
  Dysgeusia TEAE, participants: 0 n (%)
  Gastrointestinal disorders TEAE, events: 2
  Gastrointestinal disorders TEAE, participants: 1 (12.5) n (%)
  General disorders and administration site conditions TEAE, events: 0
  General disorders and administration site conditions TEAE, participants: 0 n (%)
  Headache TEAE, events: 0
  Headache TEAE, participants: 0 n (%)
  Injury, poisoning, and procedural complications TEAE, events: 0
  Injury, poisoning, and procedural complications TEAE, participants: 0 n (%)
  Investigations TEAE, events: 1
  Investigations TEAE, participants: 1 (12.5) n (%)
  Medical device site reaction TEAE, events: 0
  Medical device site reaction TEAE, participants: 0 n (%)
  Musculoskeletal and connective tissue disorders TEAE, events: 0
  Musculoskeletal and connective tissue disorders TEAE, participants: 0 n (%)
  Nasal dryness TEAE, events: 0
  Nasal dryness TEAE, participants: 0 n (%)
  Neck pain TEAE, events: 0
  Neck pain TEAE, participants: 0 n (%)
  Nervous system disorders TEAE, events: 0
  Nervous system disorders TEAE, participants: 0 n (%)
  Oropharyngeal pain TEAE, events: 0
  Oropharyngeal pain TEAE, participants: 0 n (%)
  Reproductive system and breast disorders TEAE, events: 0
  Reproductive system and breast disorders TEAE, participants: 0 n (%)
  Respiratory, thoracic, and mediastinal disorders TEAE, events: 0
  Respiratory, thoracic, and mediastinal disorders TEAE, participants: 0 n (%)
  Skin and subcutaneous tissue disorders TEAE, events: 0
  Skin and subcutaneous tissue disorders TEAE, participants: 0 n (%)
  Sneezing TEAE, events: 0
  Sneezing TEAE, participants: 0 n (%)
  Testicular mass TEAE, events: 0
  Testicular mass TEAE, participants: 0 n (%)
  Wound TEAE, events: 0
  Wound TEAE, participants: 0 n (%)
MAD 300 mg BID, Day 18, 4 days after the last dose
  ALT in the participant with ALT > 3 ULN: 181 IU/L
MAD, all balinatunfib groups
  participants with AESIs (ALT increase): four
MAD, all balinatunfib groups (12/32)
  participants with at least one TEAE: 37.5%
All repeated oral doses (100–600 mg total daily dose, 14 days)
  tolerability: well tolerated

Reference: article PMC12166256 (Clinical Pharmacology and Therapeutics, 2025)
